# From ChEMBL document CHEMBL3351323, “Exploitation of cholane scaffold for the discovery of potent and selective farnesoid X receptor (FXR) and G-protein coupled bile acid receptor 1 (GP-BAR1) ligands” (J Med Chem, 2014)
# Active and inactive are the calls of the source. The calls are words filed in the database; no cut-off is given here.
# Columns and labels:
# [1] = target: T1, Glucocorticoid receptor (Homo sapiens) (UniProt P04150); assay: Agonist activity at GCR (unknown origin) in human HepG2 cells assessed as receptor transactivation at 10 uM incubated for 18 hrs by Gal4 luciferase reporter gene assay; assay type: cell-based
# T1 sequence (whole entry): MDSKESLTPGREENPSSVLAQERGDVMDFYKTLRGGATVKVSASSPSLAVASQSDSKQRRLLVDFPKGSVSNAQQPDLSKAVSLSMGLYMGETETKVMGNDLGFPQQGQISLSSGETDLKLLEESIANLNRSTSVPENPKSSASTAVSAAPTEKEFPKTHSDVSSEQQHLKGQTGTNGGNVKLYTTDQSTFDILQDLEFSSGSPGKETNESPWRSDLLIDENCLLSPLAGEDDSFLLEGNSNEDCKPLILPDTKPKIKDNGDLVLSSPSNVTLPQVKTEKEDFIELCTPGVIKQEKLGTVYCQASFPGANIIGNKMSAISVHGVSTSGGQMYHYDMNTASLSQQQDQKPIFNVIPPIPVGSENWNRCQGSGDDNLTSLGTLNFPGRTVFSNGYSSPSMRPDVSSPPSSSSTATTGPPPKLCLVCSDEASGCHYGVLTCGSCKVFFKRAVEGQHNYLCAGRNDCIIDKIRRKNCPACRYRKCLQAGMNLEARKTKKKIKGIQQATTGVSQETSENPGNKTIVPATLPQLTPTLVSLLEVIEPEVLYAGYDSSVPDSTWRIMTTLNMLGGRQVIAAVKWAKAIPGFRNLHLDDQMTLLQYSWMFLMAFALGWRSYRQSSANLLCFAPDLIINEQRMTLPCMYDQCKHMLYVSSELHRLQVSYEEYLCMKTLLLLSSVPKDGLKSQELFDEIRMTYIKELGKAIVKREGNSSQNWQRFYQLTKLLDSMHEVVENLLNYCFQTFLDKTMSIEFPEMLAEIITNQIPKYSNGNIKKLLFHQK
# Procedure, shortened: (§1)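 HepG2 cells transfected with a GAL4-UAS luciferase reporter, Renilla vector and GAL4 DNA-binding domain fusions of the GR, LXR or PPARγ ligand-binding domain; 48 h later stimulated 18 h at 10 μM beside the matching reference agonist (dexamethasone, GW3965, rosiglitazone). Three experiments, mean ± SE.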
# [2] = target: T2, G-protein coupled bile acid receptor 1 (Homo sapiens, UniProt Q8TDU6); assay: Agonist activity at GP-BAR1 (unknown origin) in human HEK293 cells assessed as receptor transactivation at 100 nM to 50 uM […] by CRE-driven luciferase reporter gene assay; assay type: functional, cell-based
# T2 sequence (Q8TDU6 whole entry): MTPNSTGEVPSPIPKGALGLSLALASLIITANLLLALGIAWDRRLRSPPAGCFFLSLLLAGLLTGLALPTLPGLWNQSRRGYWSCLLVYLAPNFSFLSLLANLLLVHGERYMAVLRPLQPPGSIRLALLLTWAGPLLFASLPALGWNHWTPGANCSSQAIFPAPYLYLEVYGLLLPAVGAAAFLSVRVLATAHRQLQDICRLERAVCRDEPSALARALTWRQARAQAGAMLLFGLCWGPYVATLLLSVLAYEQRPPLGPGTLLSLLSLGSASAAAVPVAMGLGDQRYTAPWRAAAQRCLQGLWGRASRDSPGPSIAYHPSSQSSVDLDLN
# [3] = target: T3, Bile acid receptor (Homo sapiens, UniProt Q96RI1); assay: Agonist activity at FXR (unknown origin) expressed in human HepG2 cells assessed as receptor transactivation at 100 nM to 50 uM […] by FXR response element driven HSP27-TK-luciferase reporter gene assay; assay type: cell-based
# T3 sequence (Q96RI1 whole entry): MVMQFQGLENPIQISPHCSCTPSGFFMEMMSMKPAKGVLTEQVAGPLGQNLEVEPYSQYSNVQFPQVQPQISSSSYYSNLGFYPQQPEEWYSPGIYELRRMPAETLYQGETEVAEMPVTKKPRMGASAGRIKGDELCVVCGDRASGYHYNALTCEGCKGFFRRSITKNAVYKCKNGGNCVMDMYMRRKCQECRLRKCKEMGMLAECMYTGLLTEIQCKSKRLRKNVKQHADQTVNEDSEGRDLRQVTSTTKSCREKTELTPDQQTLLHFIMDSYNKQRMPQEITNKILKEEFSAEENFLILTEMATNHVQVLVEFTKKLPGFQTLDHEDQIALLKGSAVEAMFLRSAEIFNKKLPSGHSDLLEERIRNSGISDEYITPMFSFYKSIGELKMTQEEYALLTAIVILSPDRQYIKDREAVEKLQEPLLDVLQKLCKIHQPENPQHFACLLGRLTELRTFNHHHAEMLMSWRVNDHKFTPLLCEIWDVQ
# [4] = target: Liver X receptor (Homo sapiens) (UniProt Q13133+P55055); assay: Agonist activity at LXR (unknown origin) in human HepG2 cells assessed as receptor transactivation at 10 uM incubated for 18 hrs by Gal4 luciferase reporter gene assay; assay type: cell-based; procedure, shortened: as §1
# [5] = target: T4, Peroxisome proliferator-activated receptor gamma (Homo sapiens) (UniProt P37231); assay: Agonist activity at PPARgamma (unknown origin) in human HepG2 cells assessed as receptor transactivation at 10 uM incubated for 18 hrs by Gal4 luciferase reporter gene assay; assay type: cell-based; procedure, shortened: as §1
# T4 sequence (whole entry): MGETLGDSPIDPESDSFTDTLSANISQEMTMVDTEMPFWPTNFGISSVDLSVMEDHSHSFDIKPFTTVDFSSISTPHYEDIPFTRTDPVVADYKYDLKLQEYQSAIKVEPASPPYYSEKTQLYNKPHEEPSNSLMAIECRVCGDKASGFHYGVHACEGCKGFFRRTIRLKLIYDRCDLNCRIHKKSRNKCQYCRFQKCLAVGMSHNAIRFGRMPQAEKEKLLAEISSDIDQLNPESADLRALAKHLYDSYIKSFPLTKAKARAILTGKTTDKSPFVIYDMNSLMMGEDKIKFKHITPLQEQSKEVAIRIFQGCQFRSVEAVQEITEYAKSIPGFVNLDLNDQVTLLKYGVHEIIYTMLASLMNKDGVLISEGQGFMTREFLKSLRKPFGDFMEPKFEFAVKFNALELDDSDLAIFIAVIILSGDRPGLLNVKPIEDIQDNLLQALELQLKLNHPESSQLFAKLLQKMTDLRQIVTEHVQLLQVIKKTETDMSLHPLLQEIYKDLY
# [6] = target: T5, Nuclear receptor subfamily 1 group I member 2 (Homo sapiens, UniProt O75469); assay: Agonist activity at PXR (unknown origin) in human HepG2 cells co-transfcted with RXR assessed as receptor transactivation at 10 uM incubated for 18 hrs by CYP3A4 promoter-TKLuc luciferase reporter gene assay; conditions: hepg2, 18 h
# T5 sequence (O75469 whole entry): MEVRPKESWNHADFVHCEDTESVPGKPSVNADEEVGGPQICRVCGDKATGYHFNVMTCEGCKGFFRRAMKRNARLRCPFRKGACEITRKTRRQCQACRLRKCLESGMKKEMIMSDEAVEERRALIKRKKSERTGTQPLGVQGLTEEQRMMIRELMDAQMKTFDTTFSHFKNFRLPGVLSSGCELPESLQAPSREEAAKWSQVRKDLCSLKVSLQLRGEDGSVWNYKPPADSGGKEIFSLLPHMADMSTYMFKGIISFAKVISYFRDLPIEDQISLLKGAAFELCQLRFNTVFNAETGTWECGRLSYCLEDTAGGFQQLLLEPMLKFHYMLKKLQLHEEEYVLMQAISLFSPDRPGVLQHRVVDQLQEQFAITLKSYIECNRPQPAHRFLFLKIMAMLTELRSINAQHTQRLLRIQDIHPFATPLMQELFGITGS
# [7] = target: T6, G-protein coupled bile acid receptor 1 (Mus musculus) (UniProt Q80SS6); assay: Agonist activity at GP-BAR1 in mouse GLUTag cells assessed as increase in pro-glucagon mRNA expression at 10 uM by RT-PCR method; assay type: cell-based
# T6 sequence (whole entry): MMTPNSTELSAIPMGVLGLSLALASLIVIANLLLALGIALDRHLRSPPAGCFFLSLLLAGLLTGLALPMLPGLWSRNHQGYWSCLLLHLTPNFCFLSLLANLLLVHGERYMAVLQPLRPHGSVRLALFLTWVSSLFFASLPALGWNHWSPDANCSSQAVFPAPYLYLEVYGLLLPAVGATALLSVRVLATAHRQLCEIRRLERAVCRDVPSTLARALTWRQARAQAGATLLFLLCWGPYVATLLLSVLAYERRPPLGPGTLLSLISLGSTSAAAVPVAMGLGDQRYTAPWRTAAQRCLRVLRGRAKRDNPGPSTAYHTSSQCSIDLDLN
# Procedure, shortened: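 Murine GLUTag enteroendocrine cells (D-MEM, 10% FBS) treated at 10 μM. Pro-glucagon mRNA measured by SYBR real-time PCR in triplicate, normalized to GAPDH and expressed relative to untreated cells set to 1.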
# [8] = target: T7, G-protein coupled bile acid receptor 1 (Homo sapiens) (UniProt Q8TDU6); assay: Agonist activity at GP-BAR1 in human THP1 cells assessed as increase in cAMP level at 10 uM by enzyme immunoassay; assay type: functional, cell-based; conditions: THP-1
# T7 sequence (whole entry): T2 sequence (Q8TDU6 whole entry)
# Procedure, shortened: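 THP-1 monocytes serum-starved overnight, then stimulated 30 min at 10 μM, with forskolin 10 μM as reference. cAMP measured by direct cAMP enzyme immunoassay. Three experiments, mean ± SE.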
# [9] = target: T8, Bile acid receptor (Homo sapiens) (UniProt Q96RI1); assay: Agonist activity at FXR in human HepG2 cells assessed as increase in BSEP mRNA expression at 10 uM by RT-PCR method; assay type: cell-based
# T8 sequence (whole entry): T3 sequence (Q96RI1 whole entry)
# Procedure, shortened: (§2)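 HepG2 cells treated at 10 μM. TRIzol RNA was DNase-treated and reverse transcribed with random primers, then SYBR real-time PCR run in triplicate (40 cycles, 95 °C/60 °C). Values normalized to GAPDH and expressed relative to untreated cells set to 1.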
# [10] = target: T8, Bile acid receptor (Homo sapiens); assay: Agonist activity at FXR in human HepG2 cells assessed as increase in SHP mRNA expression at 10 uM by RT-PCR method; assay type: cell-based; procedure, shortened: as §2
# [11] = target: T8, Bile acid receptor (Homo sapiens); assay: Agonist activity at FXR in human HepG2 cells assessed as increase in OSTalpha mRNA expression at 10 uM by RT-PCR method; assay type: cell-based; procedure, shortened: as §2
Compound,Activity [1],EC50 ([2]; read-out: EC50) [µM],EC50 ([3]; hepg2),Activity [4],Activity [5],Activity [6],Activity [7],Activity [8],EC50 ([2]; hek293),EC50 ([3]; read-out: EC50) [µM],Activity [9],Activity [10],Activity [11]
CC[C@@H]1[C@H](O)[C@@H]2[C@H](CC[C@]3(C)[C@@H]([C@H](C)CCCO)CC[C@@H]23)[C@@]2(C)CC[C@@H](O)C[C@@H]12,inactive,1.03,Not Active,inactive,inactive,Active,Active,Active,–,–,–,–,–
C[C@H](CCCOS(=O)(=O)[O-])[C@H]1CC[C@H]2[C@@H]3[C@H](O)C[C@@H]4CCCC[C@]4(C)[C@H]3CC[C@]12C.[Na+],inactive,–,–,inactive,inactive,Active,inactive,–,Not Active,9,Active,Active,Active
CC[C@H]1[C@@H](O)[C@@H]2[C@H](CC[C@]3(C)[C@@H]([C@H](C)CCO)CC[C@@H]23)[C@@]2(C)CC[C@@H](O)C[C@@H]12,inactive,–,–,inactive,inactive,Active,Active,Active,–,–,Active,Active,Active
